Measurements published in ChEMBL document CHEMBL2034874, “5-acetyl-2-arylbenzimidazoles as antiviral agents. Part 4” (Eur J Med Chem, 2012).

What was measured:
Vaccinia virus = assay: Antiviral activity against Vaccinia virus Elstree-Lister ATCC VR-1549 infected in african green monkey Vero-76 cells assessed as reduction in viral plaque after 3 days by crystal violet staining; assay type: functional, organism-based; conditions: Orthopoxvirus vaccinia, Elstree-Lister ATCC VR-1549, Vero 76, 72 h
[1] = Cytotoxicity against african green monkey Vero 76 cells after 48 to 96 hrs by MTT assay; assay type: cell-based; conditions: chlorocebus sabaeus
[2] = Cytotoxicity against MDBK cells after 48 to 96 hrs by MTT assay; assay type: cell-based, Bos taurus; conditions: cattle
In short: (§1)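 Mock-infected MDBK (6×10^5 cells/mL, MEM-E with 10% horse serum) or BHK (1×10^6 cells/mL, MEM-E with 10% FBS) cells incubated with serial compound dilutions at 37 °C and 5% CO2. Viability measured by MTT after 48–96 h. CC50 by linear regression against untreated controls.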

[3] = Antiviral activity against BVDV1 NADL ATCC VR-534 infected in MDBK cells assessed as inhibition of virus-induced cytopathogenicity after 3 to 4 days by MTT assay; assay type: functional, cell-based, Bovine viral diarrhea virus 1-NADL; conditions: Bovine viral diarrhea virus isolates and strains, ATCC VR-534, MDBK
In short: (§2)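 BHK (5×10^4/well) or MDBK (3×10^4/well) cells grown to confluent monolayers overnight, infected at m.o.i. 0.01 in maintenance MEM-Earl with 0.5% inactivated FBS. Serially diluted compounds added after 1 h. Viability read by MTT after 3–4 days at 37 °C. Values are expressed as % of untreated controls, and EC50 is derived by linear regression. Duplicate samples.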

[4] = tested on: Vesicular stomatitis Indiana virus; assay: Antiviral activity against Vesicular stomatitis virus indiana ATCC VR-1540 infected in african green monkey Vero-76 cells assessed as reduction in viral plaque after 2 days by crystal violet staining; assay type: functional, organism-based; conditions: ATCC VR-1540, Vero 76, 48 h
Coxsackievirus B5 = assay: Antiviral activity against Coxsackie virus type B5 Ohio-1 ATCC VR-29 infected in african green monkey Vero-76 cells assessed as reduction in viral plaque after 3 days by crystal violet staining; assay type: functional, organism-based; conditions: Enterovirus B, Ohio-1 ATCC VR-29, Vero 76, 72 h
In short: (§3)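 Vero-76 monolayers (2×10^5 cells/well) infected for 2 h at 50–100 PFU/well. Unadsorbed virus removed. D-MEM with 1% inactivated FBS, 0.75% methylcellulose and serial compound dilutions added. Incubation at 37 °C for 3 days (CVB-5, HSV-1) or 5 days (RSV). Fixed and stained with 50% ethanol/0.8% crystal violet, then plaques counted. EC50 by linear regression versus untreated controls.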

Human alphaherpesvirus 1 = assay: Antiviral activity against Herpes simplex virus type 1 KOS ATCC VR-1493 infected in african green monkey Vero-76 cells assessed as reduction in viral plaque after 3 days by crystal violet staining; assay type: functional, organism-based; conditions: Human alphaherpesvirus 1, KOS ATCC VR1493, Vero 76, 72 h; in short: as §3
[5] = Cytotoxicity against BHK21 cells by MTT assay; assay type: cell-based, Mesocricetus auratus; conditions: hamster, BHK-21 cells; in short: as §1
[6] = Antiviral activity against Human respiratory syncytial virus A2 ATCC VR-1540 infected in african green monkey Vero-76 cells assessed as reduction in viral plaque after 5 days by crystal violet staining; assay type: functional, cell-based; conditions: ATCC VR-1540, Vero 76, 120 h; in short: as §3
Yellow fever virus = assay: Antiviral activity against Yellow fever virus 17D infected in BHK21 cells assessed as inhibition of virus-induced cytopathogenicity after 3 to 4 days by MTT assay; assay type: functional, cell-based; conditions: BHK-21
Poliovirus 1 = assay: Antiviral activity against Polio virus type 1 strain sabin ATCC VR-1562 infected in african green monkey Vero-76 cells assessed as reduction in viral plaque after 2 days by crystal violet staining; assay type: functional, cell-based, Human poliovirus 1 strain Sabin; conditions: Enterovirus C, ATCC VR-1562, Vero 76, 48 h
[7] = tested on: Mammalian orthoreovirus 1; assay: Antiviral activity against Reovirus 1 3651 ATCC VR-214 infected in BHK21 cells assessed as inhibition of virus-induced cytopathogenicity after 3 to 4 days by MTT assay; assay type: functional, organism-based; conditions: Mammalian orthoreovirus 1, 3651 ATCC VR-214, BHK-21; in short: as §2

COc1c(C)c2c(c(O)c1C/C=C(\C)CCC(=O)O)C(=O)OC2 [MYCOPHENOLIC ACID]
EC50 (Vaccinia virus): 1.5 µM | CC50 [1]: ≥ 12.5 µM

COc1ccc(-c2nc3cc(/C(C)=N/NC(N)=O)ccc3n2C2CCCCC2)cc1
CC50 [2]: 54 µM | EC50 [3]: > 54 µM

C/C(=N\NC(N)=O)c1ccc2c(c1)nc(-c1ccc(Cl)cc1)n2C1CCCCC1
EC50 [4]: > 100 µM | EC50 (Coxsackievirus B5): > 100 µM | EC50 (Vaccinia virus): > 100 µM | EC50 (Human alphaherpesvirus 1): > 100 µM | CC50 [5]: > 100 µM | EC50 [6]: > 100 µM | EC50 (Yellow fever virus): > 100 µM | CC50 [2]: > 100 µM | EC50 (Poliovirus 1): > 100 µM | EC50 [3]: > 100 µM | CC50 [1]: > 100 µM | EC50 [7]: > 100 µM

C/C(=N\O)c1ccc2[nH]c(-c3ccccc3)nc2c1
EC50 [4]: > 100 µM | EC50 (Coxsackievirus B5): > 100 µM | EC50 (Vaccinia virus): > 100 µM | EC50 (Human alphaherpesvirus 1): > 100 µM | CC50 [5]: > 100 µM | EC50 [6]: > 100 µM | EC50 (Yellow fever virus): > 100 µM | CC50 [2]: > 100 µM | EC50 (Poliovirus 1): > 100 µM | EC50 [3]: > 100 µM | CC50 [1]: > 100 µM | EC50 [7]: > 100 µM

C[C@@]1(O)[C@H](O)[C@@H](CO)O[C@H]1n1ccc(N)nc1=O
CC50 [5]: > 100 µM | EC50 [7]: 16 µM

CC(=O)c1ccc2[nH]c(-c3ccccc3)nc2c1
EC50 [4]: > 100 µM | EC50 (Coxsackievirus B5): > 100 µM | EC50 (Vaccinia virus): > 100 µM | EC50 (Human alphaherpesvirus 1): > 100 µM | CC50 [5]: > 100 µM | EC50 [6]: > 100 µM | EC50 (Yellow fever virus): > 100 µM | CC50 [2]: > 100 µM | EC50 (Poliovirus 1): > 100 µM | EC50 [3]: 100 µM | CC50 [1]: > 100 µM | EC50 [7]: > 100 µM

Nc1nc2c(ncn2COCCO)c(=O)[nH]1 [ACYCLOVIR]
CC50 [1]: > 100 µM

O=[N+]([O-])c1ccc2[nH]c(-c3ccccc3)nc2c1
EC50 [3]: 1.5 µM

C/C(=N\NC(N)=O)c1ccc2c(c1)nc(-c1ccoc1)n2C1CCCCC1
CC50 [2]: > 100 µM | EC50 [3]: 100 µM

C/C(=N\NC(N)=O)c1ccc2[nH]c(-c3ccc(C(F)(F)F)cc3)nc2c1
EC50 [4]: > 100 µM | EC50 (Coxsackievirus B5): > 100 µM | EC50 (Vaccinia virus): > 100 µM | EC50 (Human alphaherpesvirus 1): > 100 µM | CC50 [5]: > 100 µM | EC50 [6]: > 100 µM | EC50 (Yellow fever virus): > 100 µM | CC50 [2]: > 100 µM | EC50 (Poliovirus 1): > 100 µM | EC50 [3]: 45 µM | CC50 [1]: > 100 µM | EC50 [7]: > 100 µM

C/C(=N\NC(N)=O)c1ccc2[nH]c(-c3ccccc3)nc2c1
EC50 [4]: > 100 µM | EC50 (Coxsackievirus B5): > 100 µM | EC50 (Vaccinia virus): > 100 µM | EC50 (Human alphaherpesvirus 1): > 100 µM | CC50 [5]: > 100 µM | EC50 [6]: > 100 µM | EC50 (Yellow fever virus): > 100 µM | CC50 [2]: > 100 µM | EC50 (Poliovirus 1): > 100 µM | EC50 [3]: 50 µM | CC50 [1]: > 100 µM | EC50 [7]: > 100 µM

COc1ccc(-c2nc3cc(/C(C)=N/O)ccc3[nH]2)cc1
EC50 (Coxsackievirus B5): > 100 µM | EC50 (Vaccinia virus): > 100 µM | CC50 [5]: 44 µM | EC50 (Yellow fever virus): > 44 µM | CC50 [2]: 44 µM | EC50 (Poliovirus 1): > 100 µM | EC50 [3]: > 44 µM | CC50 [1]: > 100 µM | EC50 [7]: > 100 µM

C/C(=N\NC(N)=O)c1ccc2[nH]c(-c3ccc(Cl)cc3)nc2c1
EC50 [4]: > 100 µM | EC50 (Coxsackievirus B5): > 100 µM | EC50 (Vaccinia virus): > 100 µM | EC50 (Human alphaherpesvirus 1): > 100 µM | CC50 [5]: > 100 µM | EC50 [6]: > 100 µM | EC50 (Yellow fever virus): > 100 µM | CC50 [2]: > 100 µM | EC50 (Poliovirus 1): > 100 µM | EC50 [3]: > 100 µM | CC50 [1]: > 100 µM | EC50 [7]: > 100 µM

C/C(=N\NC(N)=O)c1ccc2[nH]c(-c3ccoc3)nc2c1
EC50 [4]: > 100 µM | EC50 (Coxsackievirus B5): > 100 µM | EC50 (Vaccinia virus): > 100 µM | EC50 (Human alphaherpesvirus 1): > 100 µM | CC50 [5]: > 100 µM | EC50 [6]: > 100 µM | EC50 (Yellow fever virus): > 100 µM | CC50 [2]: > 100 µM | EC50 (Poliovirus 1): > 100 µM | EC50 [3]: 60 µM | CC50 [1]: > 100 µM | EC50 [7]: > 100 µM

C/C(=N\NC(N)=O)c1ccc2c(c1)nc(-c1ccc(C(F)(F)F)cc1)n2C1CCCCC1
EC50 [4]: > 100 µM | EC50 (Coxsackievirus B5): > 100 µM | EC50 (Vaccinia virus): > 100 µM | CC50 [5]: > 100 µM | EC50 [6]: > 100 µM | EC50 (Yellow fever virus): > 100 µM | CC50 [2]: > 100 µM | EC50 (Poliovirus 1): > 100 µM | EC50 [3]: > 100 µM | CC50 [1]: > 100 µM | EC50 [7]: > 100 µM

CC(=O)Nc1ccc(/C=C/c2nc3cc(C(F)(F)F)ccc3[nH]2)cc1
EC50 [6]: 1 µM
